A short description of data set [1]: Lipophilicity, log P of the compound. In kind it is physicochemical. To be noted: octanol/water. In short, it runs like this:
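Octanol–PBS partition (log Poct/PBS) measured on the N-11C-labeled radiotracers.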

The test system of data set [2] is Mus musculus. Kind of data set: Ratio of drug uptake in iv dosed Balb/C mouse brain at 2 to 30 mins. It counts as ADME, organism-based. To be noted: in vivo. In outline:
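Wild-type mice received the 11C-labeled tracers i.v. Brain uptake was measured as %ID/g at 2 and 30 min post-injection, and the 2 min/30 min ratio was taken. Means ± sd, n = 4-5.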

The test system of data set [3] is Plasma. Kind of data set: Metabolic stability in Balb/C mouse plasma assessed as radioactivity. It counts as ADME, cell-free.
The nature of data set [4]: Displacement of [3H]PIB from human A-beta-40 peptide. In outline:
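Competition binding against [3H]PIB using precipitated synthetic Aβ(1-40) peptide aggregates. Ki derived from competition data.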
For orientation: Loss of bound radioactivity is the signal in a displacement assay; it reports binding, not function.

The source of these data is ChEMBL document CHEMBL1142954, “Metabolically stabilized benzothiazoles for imaging of amyloid plaques” (J Med Chem, 2007).

A word on the logP: it is a log measure of how a compound divides between an organic and an aqueous phase. Read a low logP as a more hydrophilic compound. For orientation: Ki means a dissociation constant, usually derived from enzyme kinetics or from competition with a known ligand. A high value points to lower affinity. For the compound `[11CH3]Nc1ccc(-c2nc3cc(F)ccc3s2)cc1Br`, the logP in data set [1] amounted to 4.18. Besides, the Ratio in data set [2] amounted to 2.5. In addition, in data set [3], the t1/2 is given as 7.2 min. In data set [4], this compound displayed an inhibitory constant (Ki) of 1.3 nM.

For the compound `[11CH3]Nc1ccc(-c2nc3cc(F)ccc3s2)cc1Cl`, the logP in data set [1] came to 2.81. For the same compound, the Ratio in data set [2] amounted to 9.8. Moreover, the t1/2 in data set [3] is given as 22.1 min. This compound also registered an inhibitory constant (Ki) in data set [4] of 3.4 nM.

`Cc1cc(-c2nc3cc(F)ccc3s2)ccc1N[11CH3]` came in with a logP in data set [1] of 2.93. Besides, the Ratio in data set [2] was found to be 6.3. For the same compound, the t1/2 in data set [3] is 14.3 min. For the same compound, the inhibition constant (Ki) in data set [4] amounted to 8.4 nM.

`Cc1cc(-c2nc3ccccc3s2)ccc1N[11CH3]` showed a logP in data set [1] of 3.36. For the same compound, in data set [2], the Ratio is reported as 2.8. Also, the t1/2 in data set [3] came out at 7.5 min. Also, the Ki in data set [4] is 4.4 nM.

`[11CH3]Nc1ccc(-c2nc3ccccc3s2)cc1F`: the logP in data set [1] was determined as 3.05. Further, in data set [2], the Ratio is reported as 3.1. The t1/2 in data set [3] is reported as 8.4 min. In data set [4], this compound came in with an inhibitory constant (Ki) of 6.8 nM.

For `[11CH3]Nc1ccc(-c2nc3cc(F)ccc3s2)cc1`, the lipophilicity (logP) in data set [1] was 3.27. Besides, the Ratio in data set [2] is 2.5. For the same compound, in data set [3], the t1/2 turned out to be 6.8 min. Besides, in data set [4], the affinity, expressed as Ki, was 12.4 nM.
